Assay results: ChEMBL document CHEMBL1131300, “Synthesis and calcium channel-modulating effects of alkyl (or cycloalkyl) 1,4-dihydro-2,6-dimethyl-3-nitro-4-pyridyl-5-pyridinecarboxylate racemates and enantiomers” (J Med Chem, 1998); call rule not given here

Experiments:
[1] = species on record: Cavia porcellus; assay: Compound was tested for calcium channel agonistic activity, causing a 50% increase of the maximum contractile response on guinea pig left atrium.; assay type: functional, Cardiac atrium
Summary of the method: (§1)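 Guinea pig left atrium (GPLA) preparation exposed to increasing test compound concentrations. […] Number of experiments varies per compound. For weak responders, percent increase in contractile force recorded at individual concentrations.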

[2] = species on record: Cavia porcellus; assay: Inhibition of carbachol-induced tonic contractile response in guinea pig ileal longitudinal smooth muscle; assay type: functional
Summary of the method: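 Guinea pig ileal longitudinal smooth muscle contracted by the muscarinic agonist carbachol (1.6 × 10⁻⁷ M). Slow, Ca²⁺-dependent tonic component measured. […] Reported ± SEM, n = 3.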

[3] = species on record: Cavia porcellus; assay: Calcium channel agonist activity causing a 50% increase in maximum contractile response on guinea pig left atrium; No effect; assay type: functional, Cardiac atrium; summary of the method: as §1
[4] = species on record: Cavia porcellus; assay: Calcium channel agonist activity causing a 50% increase in maximum contractile response on guinea pig left atrium; 'c' means Weak agonist; assay type: functional, Cardiac atrium; summary of the method: as §1
[5] = Cavia porcellus, Cardiac atrium

EC50 [1, 5]	Compound	further results
4.94 µM	CC1=NC(C)=C([N+](=O)[O-])C(c2ccncc2)/C1=C(\O)OC1CCCCC1 (configuration not stated)	
6.46 µM	CCO/C(O)=C1\C(C)=NC(C)=C([N+](=O)[O-])C1c1ccncc1 (configuration not stated)	
48.5 µM	CO/C(O)=C1\C(C)=NC(C)=C([N+](=O)[O-])C1c1ccncc1 (configuration not stated)	
9.1 µM	CC1=NC(C)=C([N+](=O)[O-])C(c2ccccn2)/C1=C(\O)OCC(C)C (configuration not stated)	IC50 ([2]; Cavia porcellus): 2.61 µM
37.7 µM	COCCO/C(O)=C1\C(C)=NC(C)=C([N+](=O)[O-])C1c1ccncc1 (configuration not stated)	
4.25 µM	CC1=NC(C)=C([N+](=O)[O-])C(c2ccncc2)/C1=C(\O)OC1CCCC1 (configuration not stated)	
1.74 µM	CC1=NC(C)=C([N+](=O)[O-])C(c2cccnc2)/C1=C(\O)OCC(C)C (configuration not stated)	
8.51 µM	CC1=NC(C)=C([N+](=O)[O-])C(c2ccncc2)/C1=C(\O)OCC(C)C (configuration not stated)	
8.84 µM	CCO/C(O)=C1\C(C)=NC(C)=C([N+](=O)[O-])C1c1cccnc1 (configuration not stated)	
70 µM	CO/C(O)=C1\C(C)=NC(C)=C([N+](=O)[O-])C1c1cccnc1 (configuration not stated)	
2.82 µM	CC1=NC(C)=C([N+](=O)[O-])C(c2ccncc2)/C1=C(\O)OC(C)(C)C (configuration not stated)	

The next lines start with the compound.

Compound	EC50 [1, 5]	further results
CC1=NC(C)=C([N+](=O)[O-])C(c2cccnc2)/C1=C(\O)OC1CCCCC1 (configuration not stated)	2.76 µM	
COCCO/C(O)=C1\C(C)=NC(C)=C([N+](=O)[O-])C1c1cccnc1 (configuration not stated)	49.4 µM	
CC1=NC(C)=C([N+](=O)[O-])C(c2cccnc2)/C1=C(\O)OC(C)(C)C (configuration not stated)	14.6 µM	
CC1=NC(C)=C([N+](=O)[O-])C(c2ccccn2)/C1=C(\O)OC(C)(C)C (configuration not stated)	1810 µM	IC50 ([2]; Cavia porcellus): 1.93 µM
COCCO/C(O)=C1\C(C)=NC(C)=C([N+](=O)[O-])C1c1ccccn1 (configuration not stated)	9.7 µM	IC50 ([2]; Cavia porcellus): 94.7 µM
CO/C(O)=C1\C(C)=NC(C)=C([N+](=O)[O-])C1c1ccccn1 (configuration not stated)		EC50 [3]: Not Active; IC50 ([2]; Cavia porcellus): 212 µM
CC1=NC(C)=C([N+](=O)[O-])C(c2ccccn2)/C1=C(\O)OC1CCCC1 (configuration not stated)	19.8 µM	IC50 ([2]; Cavia porcellus): 0.45 µM
CC1=NC(C)=C([N+](=O)[O-])C(c2cccnc2)/C1=C(\O)OC1CCCC1 (configuration not stated)	3.28 µM	
CCO/C(O)=C1\C(C)=NC(C)=C([N+](=O)[O-])C1c1ccccn1 (configuration not stated)	22.8 µM	IC50 ([2]; Cavia porcellus): 5 µM
CC1=NC(C)=C([N+](=O)[O-])C(c2ccccn2)/C1=C(\O)OC1CCCCC1 (single isomer, unassigned; (+))		EC50 [1]: 8.45 µM; IC50 [2]: 5.27 µM
CC1=NC(C)=C([N+](=O)[O-])C(c2ccccn2)/C1=C(\O)OC1CCCCC1 (single isomer, unassigned; (-))		EC50 [4]: Partial agonist; IC50 [2]: 0.0748 µM
CC1=NC(C)=C([N+](=O)[O-])C(c2ccccn2)/C1=C(\O)OC1CCCCC1 (stereo in doubt; 14a)		EC50 [1]: 3.7 µM; IC50 [2]: 0.842 µM
